# Most compounds without a hit are left out; they make up all but 1.3% or so of the library.
# PP5 primary = PP5 (human) phosphatase inhibition | P53041 | purified PP5c, OMFP substrate fluorescence | inhibition, % at 6.7 µM | 0.18% of 320,000 active | AID 1987;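 active = inhibition above the campaign's mean inhibition across all tested compounds plus 3 SD, cut at about 9.5% in these data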;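 note: 0% = DMSO only and 100% = 100 µM cantharidin control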
# NR2E3 ag-1 = activates human NR2E3 receptor; Q9Y5X4; CHO-S Gal4-NCOR/VP16-NR2E3 two-hybrid, luciferase; inhibition of corepressor binding, % at 3.98 µM; 0.35% of 360,000 active; AID 602229;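 active = inhibition above the mean of all tested compounds plus 3 SD, cut at about 70% in these data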;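 note: 0% = DMSO with NR2E3 transfected cells and 100% = cells lacking NR2E3 construct; higher means lower luciferase signal from less NR2E3 corepressor binding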
# NR2E3 ag-2 = NR2E3 (human) agonism; Q9Y5X4; GST-NR2E3/biotin-RetCOR TR-FRET, 1536-well; inhibition of corepressor binding, % at 4.78 µM; 0.12% of 320,000 active; AID 2300;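 active = percent inhibition above the cutoff of mean plus 3 SD of all tested compounds, set per screening campaign, cut at about 20% in these data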;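 note: 0% = DMSO wells and 100% = biotin wells as full block of FRET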
#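 Material: NR2E3–RetCOR corepressor complex | Quantity: 1.35 nM GST-tagged NR2E3 final | Schedule: 5 h at 4 °C | Replication: Singlicate compound wells | Reagent: RetCOR corepressor, biotinylated, 7 nM | Controls: Biotin wells as high control, 0.6% DMSO wells as low control | Signal: TR-FRET, Eu(K)-anti-GST donor, streptavidin-D2 acceptor, ex 340, em 617/671 nm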
# PP1 counter = PP1-alpha (human) inhibition in PP5 counter-screen. purified PP1alpha, OMFP fluorescence. P62136. 0.9% of 320,000 active. AID 2235. inhibition, % at 6.7 µM;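 active = inhibition above the mean inhibition of all tested compounds plus 3 SD, computed separately for each screening campaign, cut at about 15% in these data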
# Target sequence (P62136 whole entry, looked up): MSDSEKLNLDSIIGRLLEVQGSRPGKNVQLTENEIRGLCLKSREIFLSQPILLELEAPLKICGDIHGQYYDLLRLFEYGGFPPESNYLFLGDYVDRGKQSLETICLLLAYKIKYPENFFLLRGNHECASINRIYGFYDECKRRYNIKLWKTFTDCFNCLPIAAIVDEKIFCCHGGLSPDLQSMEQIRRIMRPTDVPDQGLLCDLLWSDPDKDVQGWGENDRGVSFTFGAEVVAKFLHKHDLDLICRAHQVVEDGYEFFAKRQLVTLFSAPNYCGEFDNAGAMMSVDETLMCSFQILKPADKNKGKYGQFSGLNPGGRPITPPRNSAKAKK
# PP1 confirm = confirmation of human PP1 phosphatase inhibitors | shares compounds with PP1 counter | purified PP1alpha, OMFP substrate fluorescence | inhibition, % at 6.7 µM | 52% of 1,900 active;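 active = mean PP1 inhibition above a set limit taken from the earlier primary screen, cut at about 15% in these data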
# PP5 inh counter = PP5 phosphatase inhibition, counter-screen for PP1 inhibitors; shares compounds with PP1 counter; purified PP5c, OMFP fluorescence; inhibition, % at 6.7 µM; 4% of 1,900 active; AID 2360;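 active = mean PP5 inhibition over triplicate wells above about 9.5% taken from the earlier PP1 screen, limit read from the data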
# * = called active by the depositor; . = no result given.
SMILES,PP5 primary,NR2E3 ag-1,NR2E3 ag-2,PP1 counter,PP1 confirm,PP5 inh counter
Cc1ccn2c(=O)nc(SCC(=O)NCCc3ccccc3)nc2c1,-1,7,1,-5,.,.
O=C(Nc1nnc(C2CC2)o1)c1ccc(S(=O)(=O)N2CCCCC2)cc1,1,1,-1,20*,8,0
CC1CCCCCCC1OC(=O)c1ccccc1C(=O)O (centres undefined),.,15,.,.,.,.
Clc1ccccc1C=NNc1ccccn1,.,-88,.,.,.,.
Cc1cccc(OCCOC(=O)CN2C(=O)NC3(CCCC3)C2=O)c1,0,-18,2,1,.,.
COc1cccc(/C=N/Nc2cc(-n3nc(C)cc3-c3ccccc3)ncn2)c1O,3,-30,0,21*,32*,-1
COC(=O)CCC(=O)OC1(C)C(=O)C2=CN(C3CCCC3)C(c3ccc(OC)cc3)=CC2=C(Br)C1=O (centres undefined),9.7*,-11,0,17*,15,35*
Cc1cc(/C=C2\SC(=Nc3ccccc3)NC2=O)c(C)n1-c1ccc(S(N)(=O)=O)cc1,4,-37,2,18*,7,0
O=C(O)c1n[nH]c2c1CC(C1CCCCC1)CC2 (centres undefined),3,-36,-5,19*,8,0
Cc1cc(C)c2c(=O)n3c(nc2c1)C(Cc1ccc(O)cc1)NC(=O)c1cc2ccccc2cc1-3 (centres undefined),.,14,.,.,.,.
COc1ccc(/C=C2/C(=O)N(c3nc4ccccc4s3)N=C2CSc2ccc(Cl)cc2)cc1,-1,-14,-1,31*,9,0
CCOc1ccc(S(=O)(=O)NCc2ccc(OC)cc2)c2cccnc12,-1,9,0,68*,-1,2
Cc1ccc(NC(=O)C2C3CCC(O3)C2C(=O)O)cc1Cl (centres undefined),75*,-19,5,75*,12,25*
Cc1cc2nc(C)c3c(n2n1)CCC3,-2,-6,3,-6,.,.
O=C(Cc1cccc2ccccc12)NCC(=O)N1CCN(CC(=O)Nc2ccc(F)cc2)CC1,.,27,.,.,.,.
CCCCCN(C(=O)CCC(=O)OCC(=O)c1ccc(C(C)CC)cc1)c1c(N)n(CCCC)c(=O)[nH]c1=O (centres undefined),0,8,-4,29*,0,1
CCn1c(CC(=O)Nc2ccc(C)cc2)nnc1SCC(=O)N1CCOCC1,1,-18,0,26*,1,0
CC1CCCCN1S(=O)(=O)c1ccc(C(=O)Nc2nnc(C3CC3)o2)cc1 (centres undefined),2,-9,5,20*,12,-2
COc1ccc(CNC(=O)c2ccc(CNc3c(NC4CCCCC4)c(=O)c3=O)cc2)cc1,2,-12,0,25*,14,-4
Cc1ccc(-c2cc(C(=O)NCCCn3ccnc3)c3cc(Br)ccc3n2)o1,0,8,1,32*,-8,-6
CCNc1nc(NCC)nc(C(=O)NN)n1,1,10,1,24*,4,0
O=S(=O)(c1cccs1)N1CCN(Cc2cccc(F)c2)CC1,2,-25,2,27*,1,0
Cc1cccc(-n2c(-c3ccncc3)n[nH]c2=S)c1C,0,11,-1,19*,-4,-5
O=C(N/N=C/c1cc([N+](=O)[O-])ccc1O)NC12CC3CC(CC(C3)C1)C2,5,-1,2,20*,17*,0
COc1ccc(S(=O)(=O)N2CCOCC2)cc1NC(=O)Cc1ccc2c(c1)OCCO2,3,-26,4,-3,.,.
SMILES,PP5 primary,NR2E3 ag-1,NR2E3 ag-2,PP1 counter,PP1 confirm,PP5 inh counter
O=C(Cc1cccc2ccccc12)N/N=C/c1ccc(Sc2cccc3cccnc23)o1,4,.,3,-2,.,.
O=c1cc(-c2ccc(C3CCCCC3)cc2)[nH][nH]1,3,-22,3,18*,-2,-4
O=C(NC1CCCCC1)C(c1ccncc1)N(Cc1ccc(F)cc1)C(=O)c1ccccn1 (centres undefined),-2,-20,-1,0,.,.
COC(=O)C(Cc1ccc(OC(=O)c2ccc(C)cc2)cc1)N1Cc2ccccc2C1=O (centres undefined),4,-65,1,2,.,.
Cc1cc(C)n(CCCNC(=O)C2CC(=O)N(Cc3ccccc3)C2)n1 (centres undefined),1,-17,0,-2,.,.
Cc1ccc(C(C(=O)NC2CCCCC2)N(Cc2ccccc2)C(=O)Cc2c[nH]c3ccccc23)o1 (centres undefined),4,-46,-1,8,.,.
CC1(C(=O)NS(=O)(=O)c2ccccc2C(F)(F)F)CCN1C(=O)c1cccc(F)c1 (centres undefined),.,-12,.,.,.,.
c1ccc(COc2ncnc3c2ncn3CCCNCc2ccc3c(c2)OCO3)cc1,.,7,.,.,.,.
CCN(CC)CCCN=Cc1c(-c2ccccc2)[nH]n(-c2nc3ccccc3s2)c1=O,3,-11,1,30*,5,-1
CC(C)CC(=O)Nc1ccc(C(=O)Cn2nc(C(=O)O)c3ccccc3c2=O)cc1,2,-13,2,20*,23*,0
CC(OC(=O)CCC1CCCC1)C(=O)Nc1ccccc1[N+](=O)[O-] (centres undefined),2,-13,1,-4,.,.
c1ccc(CCNc2ncnc3sccc23)nc1,0,2,0,-2,.,.
O=C(Nc1ccnn1C1CCN(Cc2ccc(CO)o2)CC1)c1cccc(F)c1,.,21,.,.,.,.
COc1cccc(/C=N/Nc2ncnc3scc(-c4ccccc4)c23)c1O,4,-5,0,26*,32*,6
COCCn1c(=NC(=O)/C=C/c2ccccc2Cl)sc2cc(NC(C)=O)ccc21,0,4,1,9,.,.
CCCCCOc1ccc(NC(=O)C(=O)NCCCn2ccnc2)cc1,3,10,-1,44*,4,-3
